{"data": "Experimental data from different studies", "FOLH1": "Glutamate carboxypeptidase 2 (FOLH1, Homo sapiens, UniProt Q04609)", "PIK3CB": "Phosphatidylinositol 4,5-bisphosphate 3-kinase catalytic subunit beta isoform (PIK3CB, Homo sapiens, UniProt P42338)", "PIK3CA": "Phosphatidylinositol 4,5-bisphosphate 3-kinase catalytic subunit alpha isoform (PIK3CA, Homo sapiens, UniProt P42336)"}
{"Structure (SMILES)": "O=C(O)CC[C@H](NC(=O)N[C@@H](CCCCNC(=O)CCCCCCC(=O)NCCCC[C@@H](NC(=O)[C@H](CCC(=O)O)NC(=O)[C@H](CCC(=O)O)NC(=O)CCC(=O)NCCCN1CC[S][Tc]2(=[O])[S]CC[N]2CC1)C(=O)O)C(=O)O)C(=O)O (stereo partly shown)", "target": "FOLH1", "test": "binding, radioligand", "endpoint": "Kd", "value": "0.0068 µM"}
{"Structure (SMILES)": "CC(C)c1cccc(C(C)C)c1N=C1C(=O)N(Cc2ccc(Br)cc2)c2ccccc21", "target": "PIK3CB", "test": "enzyme activity, inhibitor, ADP detection", "endpoint": "IC50", "value": "0.0862 µM"}
{"Structure (SMILES)": "CC[C@H](C)[C@H](NC(=O)[C@H](Cc1nc2ccccc2s1)NC(=O)CCC(=O)O)C(=O)N[C@H]1CCc2cccc3c2N(C1=O)[C@H](C(=O)NCc1cn[nH]n1)C3", "target": "Granzyme B (GZMB, Homo sapiens, UniProt P10144)", "test": "enzyme activity, inhibitor, fluorescence", "endpoint": "Ki", "value": "0.0378 µM"}
{"Structure (SMILES)": "COc1cc(N=C2C(=O)N(Cc3ccccc3)c3ccccc32)cc(OC)c1", "target": "PIK3CB", "test": "enzyme activity, inhibitor, ADP detection", "endpoint": "IC50", "value": "0.038 µM"}
{"Structure (SMILES)": "CC1(C)CN(CCCCC(=O)N[C@H](Cc2ccccc2)C(=O)N[C@H](Cc2ccccc2)C(=O)N[C@@H](CCCCNC(=O)CCCCCCC(=O)NCCCC[C@H](NC(=O)N[C@@H](CCC(=O)O)C(=O)O)C(=O)O)C(=O)O)CC[N]2CC(C)(C)[S][Tc]2(=[O])[S]1 (stereo partly shown)", "target": "FOLH1", "test": "binding, radioligand", "endpoint": "Kd", "value": "0.0155 µM"}
{"Structure (SMILES)": "O=C1C(=Nc2ccc(Cl)cc2Br)c2ccccc2N1Cc1ccc(Br)cc1", "target": "PIK3CA", "test": "enzyme activity, inhibitor, ADP detection", "endpoint": "IC50", "value": "0.0434 µM"}
{"Structure (SMILES)": "CN(C)C(=O)c1cc2cnc(Nc3ccc(-c4cccc5c(=O)cc(N6CCOCC6)oc45)cc3)nc2n1C1CCCC1", "target": "PIK3CA", "test": "enzyme activity, inhibitor, radiometric", "endpoint": "IC50", "value": "0.472 µM"}
{"Structure (SMILES)": "CC1(C)CN(CCCCC(=O)N[C@@H](CCC(=O)O)C(=O)N[C@@H](CCC(=O)O)C(=O)N[C@H](CCCCNC(=O)CCCCCCC(=O)NCCCC[C@H](NC(=O)N[C@@H](CCC(=O)O)C(=O)O)C(=O)O)C(=O)O)CC[N]2CC(C)(C)[S][Tc]2(=[O])[S]1 (stereo partly shown)", "target": "FOLH1", "test": "binding, radioligand", "endpoint": "Kd", "value": "0.0061 µM"}
{"Structure (SMILES)": "COc1nc(-c2cccc(-c3ccccc3)c2C)ccc1CNCCNC(=O)CCCCCCCCCCC(=O)N1CCN(CCNC(=O)c2cc3c(=O)n4cccc(C)c4nc3n(CCc3cccs3)c2=N)CC1", "target": "Speckle-type POZ protein (SPOP, Homo sapiens, UniProt O43791)", "test": "binding, BLI", "endpoint": "Kd", "value": "2.64 µM"}
{"Structure (SMILES)": "CN1CCN(c2cc(=O)c3ccc(Nc4ncc5cc(C(=O)N(C)C)n(C6CCCC6)c5n4)cc3o2)CC1", "target": "PIK3CA", "test": "enzyme activity, inhibitor, radiometric", "endpoint": "IC50", "value": "> 10 µM"}
{"Structure (SMILES)": "CC1=CC(=O)NS(=O)(=O)O1", "target": "T1R2/T1R3 (Homo sapiens, UniProt Q7RTX0+Q8TE23)", "test": "calcium signal, agonist", "endpoint": "EC50", "value": "1340 µM"}
{"Structure (SMILES)": "CN(C)C(=O)c1cc2cnc(Nc3cc(C(F)(F)F)c(-c4cccc5c(=O)cc(N6CCOCC6)oc45)cn3)nc2n1C1CCCC1", "target": "PIK3CA", "test": "enzyme activity, inhibitor, radiometric", "endpoint": "IC50", "value": "> 10 µM"}
{"Structure (SMILES)": "CCC(C(=O)N1C(=O)C(=Nc2ccc(Cl)cc2Br)c2ccccc21)c1ccccc1 (stereo not shown)", "target": "PIK3CA", "test": "enzyme activity, inhibitor, ADP detection", "endpoint": "IC50", "value": "0.409 µM"}
